The values below come from ChEMBL document CHEMBL1147826, “Activity of B-nor analogues of neurosteroids on the GABA(A) receptor in primary neuronal cultures” (J Med Chem, 2006).

As usually defined, the inhibition is the percentage by which the read-out fell short of the control. Low values mean a response near the control, high ones a response far below the control.

Calls of active or inactive are those of the source. The calls are words filed in the database; no cut-off is given here.

Test [1] addresses T1, GABA-A receptor; anion channel (Mus musculus) (UniProt Q8BHJ7+P26048+Q8QZW7+P50571+Q9R0Y8+P22723+A2AMW3+P62812+Q9JLF1+P26049+P22933+Q9D6F4+P63080+P27681+P16305). Briefly: (§1) Increase in [3H]flunitrazepam binding to GABA-A receptor in mouse embryo cortical neurons. Format: protein-complex assay. A digest of the protocol: (§2)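 Intact mouse embryonic cortical neurons at 7-9 days in vitro, washed into HEPES buffer pH 7.3. Incubated 30 min at 25 °C with 1.3-2.0 nM [3H]flunitrazepam and steroid (1 nM-30 µM, DMSO <0.5% final). Nonspecific binding taken with 20 µM diazepam; 100 µM GABA as positive control. Data as % of control binding. EC50 from sigmoid fits of at least six concentrations in triplicate, 3-5 independent curves.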

Test [2] concerns the target T1, GABA-A receptor; anion channel (Mus musculus). Briefly: Effect on GABA-A-induced 36chloride ion influx in mouse embryo cortical neurons at 10 uM relative to basal value. It counts as functional. A digest of the protocol:
(§3)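 Primary cortical neurons from 16-day mouse embryos, cultured 7-9 days with 5 µM fluorodeoxyuridine/20 µM uridine to block glia. 45 min preincubation in Earle's salt solution pH 7.4 at 36.8 °C, then 10 min at room temperature. 7 s uptake of 36Cl (0.2-0.7 µCi/mL) with or without 5 µM GABA plus steroid. Basal uptake measured without GABA or steroid. Lysate counted by scintillation.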

In test [3] the target is GABA-A receptor; anion channel. The test is described as §1. It counts as protein-complex assay. A digest of the protocol:
as §2

Test [4] deals with Cortical neurone. As to the kind of experiment: Loss of viability of cortical neuron at 100 uM after 72 hrs. Format: functional, cell-based. As to conditions: Mus musculus. A digest of the protocol:
(§4)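 Mouse embryonic cortical neuron cultures exposed to steroid at 10 µM for 72 h, or 100 µM for 24 or 72 h. MTT (250 µg/mL in HEPES buffer) for 15 min at 37 °C, formazan dissolved in 5% SDS and read at 560 nm. Expressed as % of untreated controls. Two independent experiments in triplicate.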

For test [5], the system named is Cortical neurone. As to the kind of experiment: Loss of viability of cortical neuron at 10 uM after 72 hrs. As to conditions: Mus musculus. It counts as functional, cell-based. A digest of the protocol:
as §4

For test [6], the system named is Cortical neurone. As to the kind of experiment: Loss of viability of cortical neuron at 100 uM after 24 hrs. Format: functional, cell-based. As to conditions: Mus musculus. A digest of the protocol:
as §4

Test [7] concerns the target T1, GABA-A receptor; anion channel (Mus musculus). As to the kind of experiment: Effect on 36chloride ion influx in mouse embryo cortical neurons in absence of GABA-A at 10 uM relative to basal value. Format: functional. A digest of the protocol:
as §3

The target in test [8] is GABA-A receptor; anion channel (Rattus norvegicus) (UniProt O09028+P15431+P18506+P18508+P19969+P20236+P23574+P23576+P28471+P28473+P30191+P62813+P63079+P63138+Q91ZM7+Q9ES14). Briefly: Inhibition of [35S]TBPS binding to GABA-A receptor in Wistar rat brain membrane at 10 uM. Format: cell membranes. A digest of the protocol:
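Whole-brain membranes from adult male Wistar rats in 20 mM KH2PO4/200 mM KCl, pH 7.4. Incubated 60 min at 37 °C with 2 nM [35S]TBPS, 1 µM GABA and steroid. Nonspecific binding defined with 200 µM picrotoxinin. Results expressed as % of DMSO controls.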

Turning to `CC(=O)[C@H]1CC[C@H]2[C@@H]3CN[C@H]4C[C@H](O)CC[C@]4(C)[C@H]3CC[C@]12C`, the result in test [1] was inactive. This molecule also showed an Activity in test [2] of 86%.

For the molecule `CC(=O)[C@H]1CC[C@H]2[C@@H]3C(=O)N[C@H]4C[C@H](O)CC[C@]4(C)[C@H]3CC[C@]12C`, the outcome in test [1] was inactive. Moreover, in test [2], the Activity was determined as 81%.

As for `CC(=O)[C@H]1CC[C@H]2[C@@H]3[C@H]4O[C@]45C[C@H](O)CC[C@]5(C)[C@H]3CC[C@]12C`, the result in test [1] was inactive. In test [2], this molecule registered an Activity of 104%.

With `CC(=O)[C@H]1CC[C@H]2[C@@H]3CC[C@@H]4C[C@H](O)CC[C@]4(C)[C@H]3CC[C@]12C` [ELTANOLONE], the “Log EC50” value in test [3] is -5.93. The molecule also came in with an Activity in test [2] of 162%.

With `CC(=O)[C@H]1CC[C@H]2[C@@H]3CC(=O)[C@H]4C[C@H](O)CC[C@]4(C)[C@H]3CC[C@]12C`, the result in test [1] was inactive. This molecule also had an Activity in test [2] of 100%.

For the molecule `CC(=O)[C@H]1CC[C@H]2[C@@H]3C(=O)C[C@H]4C[C@H](O)CC[C@]4(C)[C@H]3CC[C@]12C`, in test [1], the outcome was inactive. The Activity in test [2] was 90%.

On to `CC(=O)[C@H]1CC[C@H]2[C@@H]3CC=C4C[C@H](O)CC[C@]4(C)[C@H]3CC[C@]12C`, for which the Activity in test [2] came to 131%.

With `CC(=O)[C@H]1CC[C@H]2[C@@H]3[C@@H]4O[C@@]45C[C@H](O)CC[C@]5(C)[C@H]3CC[C@]12C`, in test [1], the outcome was inactive. In addition, the Activity in test [2] was found to be 103%.

In the case of `CC(=O)[C@H]1CC[C@H]2[C@@H]3C(=O)[C@H]4C[C@H](O)CC[C@]4(C)[C@H]3CC[C@]12C`, the outcome in test [1] was inactive. Also, in test [2], the Activity was 82%.

As to `CC(=O)[C@H]1CC[C@H]2[C@H]3C(=C4CC[C@@H](O)C[C@@]4(C)[C@H]3O)CC[C@]12C`, in test [1], the outcome was inactive. Besides, the Activity in test [2] amounted to 76%.

Regarding `CC(=O)[C@H]1CC[C@H]2[C@@H]3CC[C@H]4C[C@H](O)CC[C@]4(C)[C@H]3CC[C@]12C` [BREXANOLONE], the outcome in the test on Cortical neurone [4] was Active. Besides, the outcome in the test on Cortical neurone [5] and in the test with Cortical neurone [6] was inactive. Further, the “Log EC50” value in test [3] was -6.06. In addition, in test [2], the Activity stood at 164%.

Turning to `CC(=O)[C@H]1CC[C@H]2[C@@H]3C[C@@H]4C[C@H](O)CC[C@]4(C)[C@H]3CC[C@]12C`, the values for the Activity in test [7] and in test [2] were 1.7% and 172%, respectively. Also, the outcome in the test with Cortical neurone [5] and in the test on Cortical neurone [6] was inactive. For the same molecule, the “Log EC50” value in test [3] was -6.03.

Take `CC(=O)[C@H]1CC[C@H]2[C@@H]3C[C@H]4C[C@H](O)CC[C@]4(C)[C@H]3CC[C@]12C`: the Activity in test [7] came out at 1.7%; in test [2], 199%. Besides, the inhibition in test [8] turned out to be 33%. Also, the outcome in the test with Cortical neurone [5] and in the test with Cortical neurone [6] was inactive. Besides, the “Log EC50” value in test [3] is -6.61.

On to `CC(=O)[C@H]1CC[C@H]2[C@@H]3[C@H]4O[C@]45C[C@@H](O)CC[C@]5(C)[C@H]3CC[C@]12C`, for which, in test [1], the outcome was inactive. Further, the Activity in test [2] was found to be 99%.
